According to ChEMBL document CHEMBL1133631, “Synthesis of potent agonists of the D-myo-inositol 1,4, 5-trisphosphate receptor based on clustered disaccharide polyphosphate analogues of adenophostin A” (J Med Chem, 2000):

What was measured:
[1] = Concentration response relationship was used to measure half-maximally effective agonist concentration.; format: functional
How it was run: (§1)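 Saponin-permeabilized hepatocytes (10⁶ cells·mL⁻¹, 10 µg·mL⁻¹ saponin) loaded to steady state with ⁴⁵Ca²⁺ (20 µCi·mL⁻¹) for 5 min at 37 °C in cytosol-like medium (free Ca²⁺ 200 nM, 7.5 mM ATP, FCCP, PIPES pH 7.0). Cells diluted 5-fold into ATP-free medium with 1.25 µM thapsigargin; ligand added after 15 s, stores filtered 60 s later. Logistic fits gave maximal response, EC50 and Hill slope; means ± SEM.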

[2] = Hill coefficient for [Ca2+] release was evaluated; format: functional; how it was run: as §1
[3] = system: IP3 receptor (Rattus norvegicus); assay: [Ca2+] release with 10 uM was measured by non-specific binding method.
[4] = system: IP3 receptor (Rattus norvegicus); assay: Concentration response relationship was fitted to logistic equations using kaleidagraph software from which maximal response was measured.
[5] = Binding affinity was measured by equilibrium competing with [3H]IP3 (Inositol 1,4,5-trisphosphate receptor)
How it was run: (§2)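 Membranes from livers of male Wistar rats were Percoll-purified. A 0.1 mg protein sample in 50 mM Tris, 1 mM EGTA, pH 8.3 was incubated 5 min at 4 °C with [³H]IP₃ (45 nCi, 40 Ci/mmol) and competing ligand. The incubation was stopped by centrifugation, and pellets were scintillation-counted. Parameters came from logistic fits. Nonspecific binding was 10–15%. Triplicate, means ± SEM.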

[6] = Hill coefficient for equilibrium binding was evaluated (Inositol 1,4,5-trisphosphate receptor); how it was run: as §2
[7] = Ratio of EC50 and Kd; format: functional
[8] = compound was tested and the Ratio of EC50 and Kd was found out.; format: functional
[9] = system: IP3 receptor (Rattus norvegicus); assay: Maximal Ca+ release response was determined from permeabilized rat hepatocyte assay

Row | Compound | EC50 [1] [nM] | IP3-sensitive Ca2+ stores [3] [%] | Kd [5] [nM] | Hill slope [6] | Ratio [7] | Ratio [8] | Hill slope [2] | Max response [4] [%] | Max response [9] [%]
1 | O=P(O)(O)OC1[C@@H](OP(=O)(O)O)C(CO)O[C@@H](O[C@@H]2[C@H](OP(=O)(O)O)C(OCCCc3ccc(CCCOC4O[C@H](CO)[C@H](O[C@@H]5OC(CO)[C@H](OP(=O)(O)O)C(OP(=O)(O)O)[C@@H]5O)[C@@H]4OP(=O)(O)O)cc3)O[C@@H]2CO)[C@H]1O (stereo partly specified) | 215 | 92 | 3.6 | 0.95 | 60 | – | 2.2 | 31 | –
2 | O=P(O)(O)OC1[C@@H](OP(=O)(O)O)C(O)C(O)[C@@H](OP(=O)(O)O)[C@H]1O (stereo partly specified) | 201 | – | 1.7 | 0.88 | 120 | – | 2.9 | 32 | –
3 | O=P(O)(O)OC1[C@@H](OP(=O)(O)O)C(CO)O[C@@H](O[C@@H]2[C@H](OP(=O)(O)O)C(OCCCc3cc(CCCOC4O[C@H](CO)[C@H](O[C@@H]5OC(CO)[C@H](OP(=O)(O)O)C(OP(=O)(O)O)[C@@H]5O)[C@@H]4OP(=O)(O)O)c(CCCOC4O[C@H](CO)[C@H](O[C@@H]5OC(CO)[C@H](OP(=O)(O)O)C(OP(=O)(O)O)[C@@H]5O)[C@@H]4OP(=O)(O)O)cc3CCCOC3O[C@H](CO)[C@H](O[C@@H]4OC(CO)[C@H](OP(=O)(O)O)C(OP(=O)(O)O)[C@@H]4O)[C@@H]3OP(=O)(O)O)O[C@@H]2CO)[C@H]1O (stereo partly specified) | 161 | 101 | 4.3 | 1.04 | 37 | – | 2.1 | 42 | –

More lines, main results first:

Row | EC50 [1] [nM] | IP3-sensitive Ca2+ stores [3] [%] | Kd [5] [nM] | Hill slope [6] | Ratio [7] | Ratio [8] | Compound | Hill slope [2] | Max response [4] [%] | Max response [9] [%]
4 | 484 | 89 | 4.4 | 0.99 | – | 110 | CO[C@@H]1O[C@H](CO)[C@@H](O[C@H]2O[C@@H](CO)[C@@H](OP(=O)(O)O)[C@H](OP(=O)(O)O)[C@@H]2O)[C@H]1OP(=O)(O)O | 3.4 | – | 33
5 | 381 | 87 | 3.1 | 1.16 | – | 123 | O=P(O)(O)OC1[C@@H](OP(=O)(O)O)C(CO)O[C@@H](O[C@@H]2[C@H](OP(=O)(O)O)C(OCCCc3ccccc3)O[C@@H]2CO)[C@H]1O (stereo partly specified) | 3.9 | – | 34
6 | 491 | 87 | 4.7 | 0.97 | – | 104 | CCCOC1O[C@H](CO)[C@H](O[C@@H]2OC(CO)[C@H](OP(=O)(O)O)C(OP(=O)(O)O)[C@@H]2O)[C@@H]1OP(=O)(O)O (stereo partly specified) | 2.1 | – | 42
